Laboratory results from ChEMBL document CHEMBL1129784, “Decomposition pathways and in vitro HIV inhibitory effects of isoddA pronucleotides: toward a rational approach for intracellular delivery of nucleoside 5'-monophosphates” (J Med Chem, 1996).
pEC50: −log10 of the molar value. “And” between values parts separate entries of the source, which are not always exact repeats. Equal values may be shown once.

Tests used:
[1] = Half life in culture medium (25 uM, 37 degree C); format: ADME
Summary of the method: (§1)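 Incubated at 25 µM initial concentration and 37 °C in full CEM cell extract, in RPMI 1640 with 10% heat-inactivated fetal calf serum, or in freshly withdrawn human serum. Aliquots analysed by on-line cleaning HPLC (precolumn deproteinization) with UV at 260 nm. Relative concentrations came from peak areas. Half-lives were derived from kinetic model fits: pseudo-first-order or substrate inhibition.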

[2] = Selectivity index which is the ratio between CC50 and EC50; format: functional
[3] = Half life in CEM cell extracts (25 uM, 37 degree C); format: ADME, CCRF-CEM; conditions: human; summary of the method: as §1
C8166 [4] = assay: Ability to reduce 50% viability of C8166 cells acutely infected with HIV-2 strain IIIB; format: functional; conditions: Homo sapiens, in the assay text read “HIV-2 strain CBL-20” for “HIV-2 strain IIIB”
Summary of the method: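 Cytotoxicity in mock-infected cells run in parallel with the antiviral assay: 1 × 10^4 MT-4 or C8166 cells per well with or without various compound concentrations, 4-day incubation at 37 °C, viable cells counted by MTT. CC50 is the dose reducing viability by 50% at day 4. Mean of three independent determinations; variation among duplicates <22%.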

MT4 [5] = assay: Ability to reduce 50% viability of mock-infected MT-4 cells; conditions: Homo sapiens
C8166 [6] = assay: Effective dose to achieve 50% protection of C8166 cells acutely infected with HIV-2 strain IIIB; format: functional, cell-based; conditions: Homo sapiens, in the assay text read “HIV-2 strain CBL-20” for “HIV-2 strain IIIB”
Summary of the method: (§2)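 Inhibition of virus-induced cytopathogenicity in acutely infected cells. HIV-1 IIIB in MT-4 cells at 100 CCID50; HIV-2 CBL-20 in C8166 cells at 1000 CCID50. 1 × 10^4 cells per well with various compound concentrations, 4 days at 37 °C, viability by MTT. EC50 is the dose giving 50% protection. Mean of three independent determinations.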

MT4 [7] = assay: Effective dose to achieve 50% protection of MT-4 cells from acutely infected HIV-1 strain IIIB; format: functional, cell-based; conditions: Homo sapiens; summary of the method: as §2

half-life at 25 µM [1] [h]	half-life at 25 µM [3] [h]	pEC50 (C8166 [6])	Compound	SI [2]	CC50 (C8166 [4]) [nM]	CC50 (MT4 [5]) [nM]	pEC50 (MT4 [7])
103	1		Cc1cn(C2CC(N=[N+]=[N-])C(COP(=O)(OCCSC(=O)C(C)(C)C)OCCSC(=O)C(C)(C)C)O2)c(=O)[nH]c1=O (stereo not given)	600 and 245			
9	< 0.1		CC(=O)SCCOP(=O)(OCCSC(C)=O)OCC1OC(n2cc(C)c(=O)[nH]c2=O)CC1N=[N+]=[N-] (stereo not given)				
		8.22	Cc1cn([C@H]2C[C@H](N=[N+]=[N-])[C@@H](CO)O2)c(=O)[nH]c1=O [ZIDOVUDINE]	30000 and > 83000	> 500000	150000	8.30
